Assays:
[1] = test system: CEM-SS; experiment: Cytotoxic concentration required to reduce the viability […] by 50% in CEM-SS cells; assay type: functional; details: Homo sapiens
Method in brief: (§1)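 Viability measured in uninfected cells of each line; CC50 is the concentration reducing viability by 50%. Values are averages of at least three separate experiments, with variation under standard operating procedures below ±10%.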

[2] = test system: CEM-SS; experiment: Effective concentration required to inhibit the replication of HIV-1 by 50% in CEM-SS cells; assay type: functional, cell-based; details: Homo sapiens
Method in brief: (§2)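 Cells infected with HIV-1; EC50 is the concentration inhibiting viral replication by 50%. Values are averages of at least three separate experiments, with variation below ±10%.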

[3] = test system: CCRF-CEM; experiment: Cytotoxic concentration required to reduce the viability […] by 50% in CEM/TK cells; assay type: functional; details: Homo sapiens; method in brief: as §1
[4] = test system: CCRF-CEM; experiment: Effective concentration required to inhibit the replication of HIV-1 by 50% in CEM/TK cells; assay type: functional, cell-based; details: Homo sapiens; method in brief: as §2
[5] = test system: MT4; experiment: Cytotoxic concentration required to reduce the viability […] by 50% MT-4 cells; assay type: functional; details: Homo sapiens; method in brief: as §1
[6] = test system: MT4; experiment: Effective concentration required to inhibit the replication of HIV-1 by 50% in MT-4 cells; assay type: functional, cell-based; details: Homo sapiens; method in brief: as §2
[7] = In vitro Apparent partition coefficients of mixed aryl phosphodiester was determined; assay type: physicochemical; details: octanol/water
Method in brief: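 Apparent log P by an adapted shake-flask method, partitioning between 1-octanol and 0.02 M potassium phosphate buffer at pH 7.2. Each compound was run in triplicate.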

[8] = Half-life was determined for the compound in cell extracts (CE); assay type: ADME
Method in brief: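 Total CEM-SS cell extracts, 37 °C, phosphotriester at 50 µM initial concentration. Samples analysed by on-line ISRP-cleaning HPLC (C18, acetonitrile gradient in 20 mM triethylammonium acetate pH 6.9, 267 nm). Products identified by HPLC-ESI-MS and/or co-injection. Relative amounts taken from peak areas. Half-lives derived from pseudo-first-order rate constants fitted by mono- or polyexponential regression.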

[9] = Half-life was determined for the compound in cell extracts pre-incubated with EDTA; stable; assay type: ADME
[10] = Half-life was determined for the compound in heat inactivated cell extracts; stable; assay type: ADME
[11] = Half-life was determined for the compound in cell extracts pre-incubated with EDTA; assay type: ADME

Row | Structure (SMILES) | CC50 [1] [µM] | EC50 [2] [µM] | CC50 [3] [µM] | EC50 [4] [µM] | CC50 [5] [µM] | EC50 [6] [µM] | logD [7] | half-life [8] [h] | T1/2 [9] | T1/2 [10] | half-life [11] [h]
1 | Cc1cn([C@H]2C[C@H](N=[N+]=[N-])[C@@H](COP(=O)(OCCSC(=O)C(C)(C)C)Oc3ccc(C[C@H](N)CO)cc3)O2)c(=O)[nH]c1=O (stereo not given in full) | > 100 | 0.007 | > 100 | 7 | > 100 | 0.018 | 0.64 |  |  |  | 
2 | Cc1cn([C@H]2C[C@H](N=[N+]=[N-])[C@@H](COP(=O)(OCCSC(=O)C(C)(C)C)Oc3ccc(C[C@H](NC(=O)OC(C)(C)C)C(=O)N(C(=O)OC(C)(C)C)C(=O)OC(C)(C)C)cc3)O2)c(=O)[nH]c1=O (stereo not given in full) | > 10 | 0.049 | > 10 | 4 | > 10 | 0.034 | 5 |  |  |  | 
3 | Cc1cn([C@H]2C[C@H](N=[N+]=[N-])[C@@H](COP(=O)(OCCSC(=O)C(C)(C)C)Oc3ccc(C[C@H]4COC(C)(C)N4C(=O)OC(C)(C)C)cc3)O2)c(=O)[nH]c1=O (stereo not given in full) | > 10 | 0.031 | > 10 | 9 | > 10 | 0.098 | 3.7 |  |  |  | 
4 | Cc1cn([C@H]2C[C@H](N=[N+]=[N-])[C@@H](COP(=O)(OCCSC(=O)C(C)(C)C)Oc3ccc(C[C@H](N)C(N)=O)cc3)O2)c(=O)[nH]c1=O (stereo not given in full) | > 10 | 0.002 | > 10 | 4 | > 10 | 0.016 | 1.27 |  |  |  | 
5 | CC(=O)N[C@@H](Cc1ccc(OP(=O)(OCCSC(=O)C(C)(C)C)OC[C@H]2O[C@@H](n3cc(C)c(=O)[nH]c3=O)C[C@@H]2N=[N+]=[N-])cc1)C(N)=O (stereo not given in full) | > 10 | 0.082 | > 10 | 8 | > 10 | 0.066 | 1.52 |  |  |  | 
6 | CC(=O)N(C(=O)OC(C)(C)C)[C@@H](Cc1ccc(OP(=O)(OCCSC(=O)C(C)(C)C)OC[C@H]2O[C@@H](n3cc(C)c(=O)[nH]c3=O)C[C@@H]2N=[N+]=[N-])cc1)C(=O)N(C(=O)OC(C)(C)C)C(=O)OC(C)(C)C (stereo not given in full) | > 10 | 0.015 | > 10 | 6 | > 10 | 0.032 | 5.8 |  |  |  | 
7 | Cc1cn([C@H]2C[C@H](N=[N+]=[N-])[C@@H](COP(=O)(OCCSC(=O)C(C)(C)C)Oc3ccc(C[C@@H](CO)NC(=O)OC(C)(C)C)cc3)O2)c(=O)[nH]c1=O (stereo not given in full) |  | 0.017 | > 10 | 4 | > 10 | 0.044 | 2.5 |  |  |  | 
8 | Cc1cn([C@H]2C[C@H](N=[N+]=[N-])[C@@H](COP(=O)(O)Oc3ccc(C[C@H](N)C(=O)O)cc3)O2)c(=O)[nH]c1=O.Cl |  |  |  |  |  |  |  | 12.8 | stable | stable | 
9 | Cc1cn([C@H]2C[C@H](N=[N+]=[N-])[C@@H](COP(=O)(O)Oc3ccc(C[C@H](N)CO)cc3)O2)c(=O)[nH]c1=O.Cl |  |  |  |  |  |  |  | 68 | stable | stable | 
10 | CC(=O)N[C@@H](Cc1ccc(OP(=O)(O)OC[C@H]2O[C@@H](n3cc(C)c(=O)[nH]c3=O)C[C@@H]2N=[N+]=[N-])cc1)C(N)=O.Cl |  |  |  |  |  |  |  | 19.3 |  | stable | 166
11 | Cc1cn([C@H]2C[C@H](N=[N+]=[N-])[C@@H](COP(=O)(OCCSC(=O)C(C)(C)C)Oc3ccc(C[C@H](N)C(=O)O)cc3)O2)c(=O)[nH]c1=O (stereo not given in full) | > 100 | 0.006 | > 100 | 29 | > 10 | 0.075 | 0.25 |  |  |  | 
12 | Cc1cn([C@H]2C[C@H](N=[N+]=[N-])[C@@H](CO)O2)c(=O)[nH]c1=O [ZIDOVUDINE] | > 100 | 0.003 | > 100 | > 100 | > 100 |  | 0.06 |  |  |  | 
